Measurements: ChEMBL document CHEMBL4813940, “Design, synthesis and biological evaluation of novel benzoxaborole derivatives as potent PDE4 inhibitors for topical treatment of atopic dermatitis” (Eur J Med Chem, 2021)
pIC50: −log10 of the molar value.

Tests used:
[1] = target: T1, 3',5'-cyclic-AMP phosphodiesterase 4B (Homo sapiens, UniProt Q07343); test: Inhibition of PDE4B (unknown origin) assessed as hydrolysis of [3H]-cGMP into [3H]-GMP incubated for 30 mins by scintillation of proximity assay; conditions: in the assay text read “[3H]-cAMP into [3H]-AMP” for “[3H]-cGMP into [3H]-GMP”
Method in brief: (§1)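 Scintillation proximity assay of [3H]-cAMP or [3H]-cGMP hydrolysis to [3H]-AMP or [3H]-GMP. Enzyme was diluted to 1–2 nM in 50 mM Tris pH 7.5, 8.3 mM MgCl2 and 1.7 mM EGTA. Reaction was started by adding enzyme, test solution and radiolabelled substrate, then incubated at 30 °C for 30 min and stopped with SPA beads. Run in duplicate.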

Mus musculus [2] = test: Antiinflammatory activity against PMA-induced ICR mouse ear oedema model assessed as reduction in ear swelling at 1 mg/ear topically administered and measured after 4 hrs; type: functional
Method in brief: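 Male ICR mice, 8 weeks old. The sample was applied topically to the right ear at 1.0 mg/ear in ethanol before PMA. After 4 h the mice were killed by cervical dislocation and both ears were measured with a micrometer. Oedema was the thickness difference between the ears; inhibition was the percent reduction versus the model group.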

Homo sapiens [3] = species on record: Homo sapiens; test: Selectivity index, ratio of IC50 for PDE1A (unknown origin) to IC50 for PDE4B (unknown origin)
Homo sapiens [4] = species on record: Homo sapiens; test: Selectivity index, ratio of IC50 for PDE1B (unknown origin) to IC50 for PDE4B (unknown origin)
Homo sapiens [5] = species on record: Homo sapiens; test: Selectivity index, ratio of IC50 for PDE1C (unknown origin) to IC50 for PDE4B (unknown origin)
Homo sapiens [6] = species on record: Homo sapiens; test: Selectivity index, ratio of IC50 for PDE2A (unknown origin) to IC50 for PDE4B (unknown origin)
Homo sapiens [7] = species on record: Homo sapiens; test: Selectivity index, ratio of IC50 for PDE3A (unknown origin) to IC50 for PDE4B (unknown origin)
Homo sapiens [8] = species on record: Homo sapiens; test: Selectivity index, ratio of IC50 for PDE3B (unknown origin) to IC50 for PDE4B (unknown origin)
Homo sapiens [9] = species on record: Homo sapiens; test: Selectivity index, ratio of IC50 for PDE5A (unknown origin) to IC50 for PDE4B (unknown origin)
Homo sapiens [10] = species on record: Homo sapiens; test: Selectivity index, ratio of IC50 for PDE7A (unknown origin) to IC50 for PDE4B (unknown origin)
Homo sapiens [11] = species on record: Homo sapiens; test: Selectivity index, ratio of IC50 for PDE10A (unknown origin) to IC50 for PDE4B (unknown origin)
Mus musculus [12] = test: Antiinflammatory activity against calcipotriol-induced atopic dermatitis mouse model assessed as swelling inhibition by measuring thickness of left ear at 30 mg/kg for 14 days (RVB = 0.26 +/- 0.01 mm); type: functional; conditions: time 14 day
Method in brief: (§2)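 Ointment was applied to the dorsal side of the left ear twice daily (30 mg/kg) for 14 days; the normal group received ethanol. On day 17 the mice were anaesthetized with 10% chloral hydrate and ear thickness was measured with a micrometer. Percent inhibition of the inflammatory reaction was calculated against untreated animals.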

Mus musculus [13] = test: Antiinflammatory activity against calcipotriol-induced atopic dermatitis mouse model assessed as swelling inhibition by measuring thickness of right ear at 30 mg/kg for 14 days (RVB = 0.55 +/- 0.06 mm); type: functional; conditions: time 14 day; method in brief: as §2
Mus musculus [14] = test: Antiinflammatory activity against calcipotriol-induced atopic dermatitis mouse model assessed as swelling inhibition at 30 mg/kg for 14 days; type: functional; design: scale not given: the % may be the effect or the level left; conditions: time 14 day; method in brief: as §2
[15] = Phototoxicity in albino guinea pig assessed as skin reaction score at 5 mg/kg topical treatment irradiated with 4.2 mw/cm2 UVA for 40 mins and measured after 24 hrs day of light irradiation by H and E staining based microscopic analysis; type: organism-based, Cavia porcellus; conditions: in vivo, topical_or_ocular
Method in brief: (§3)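 Albino guinea pigs (250–300 g) were randomized into 5 groups. Four 2 cm × 2 cm depilated areas beside the spine were prepared 24 h before dosing, and 0.2 mL of test substance was applied. Animals were restrained and exposed to UVA for 40 min. Erythema, eschar and oedema were scored visually at 1, 24, 48 and 72 h. Skin taken at 72 h was formalin-fixed, H&E-stained and read by a pathologist.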

[16] = Phototoxicity in albino guinea pig assessed as skin reaction score at 10 mg/kg topical treatment irradiated with 4.2 mw/cm2 UVA for 40 mins and measured after 24 hrs day of light irradiation by H and E staining based microscopic analysis; type: organism-based, Cavia porcellus; conditions: in vivo, topical_or_ocular; method in brief: as §3
[17] = Phototoxicity in albino guinea pig assessed as skin reaction score at 24 mg/kg topical treatment irradiated with 4.2 mw/cm2 UVA for 40 mins and measured after 24 hrs day of light irradiation by H and E staining based microscopic analysis; type: organism-based, Cavia porcellus; conditions: in vivo, topical_or_ocular; method in brief: as §3
[18] = Toxicity in Sprague-Dawley rat assessed as systemic toxicity at 700 mg/kg, po for 14 days; type: organism-based; conditions: in vivo, 336 h, time 14 day
Method in brief: (§4)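 Healthy male and female Sprague-Dawley rats, 8-week-old, randomised to three groups of 6 males + 6 females. Vehicle 1% CMC-Na or 400 and 700 mg/kg given by oral gavage once daily for 14 days. Mortality and clinical signs checked daily; body weight on days 0, 7, 14. Isoflurane euthanasia, macroscopic necropsy, weights of liver, kidney, testis, thymus, heart and lung.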

[19] = Toxicity in Sprague-Dawley rat assessed as death at 700 mg/kg, po for 14 days; type: organism-based; conditions: in vivo, 336 h, time 14 day; method in brief: as §4
[20] = Toxicity in Sprague-Dawley rat assessed as liver/brain index at 400 to 700 mg/kg, po for 14 days; type: organism-based; conditions: in vivo, 336 h, dose 400-700 mg/kg, time 14 day
Method in brief: (§5)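 Sprague-Dawley rats, 8 weeks old, 6 male and 6 female per group. Dosed by oral gavage once daily for 14 days with 1% CMC-Na vehicle or 400 and 700 mg/kg. Animals were checked daily for mortality and clinical signs, with body weight recorded on days 0, 7 and 14. Rats were then euthanized under isoflurane, necropsied, and their organs weighed.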

[21] = Toxicity in Sprague-Dawley rat assessed as spleen/brain index at 400 to 700 mg/kg, po for 14 days; type: organism-based; conditions: in vivo, 336 h, dose 400-700 mg/kg, time 14 day; method in brief: as §5
[22] = Toxicity in Sprague-Dawley rat assessed as white blood cell count at 400 to 700 mg/kg, po for 14 days; type: organism-based; conditions: in vivo, 336 h, dose 400-700 mg/kg, time 14 day
[23] = Toxicity in Sprague-Dawley rat assessed as ALT at 400 to 700 mg/kg, po for 14 days; type: organism-based; conditions: in vivo, 336 h, dose 400-700 mg/kg, time 14 day
[24] = Toxicity in Sprague-Dawley rat assessed as AST at 400 to 700 mg/kg, po for 14 days; type: organism-based; conditions: in vivo, 336 h, dose 400-700 mg/kg, time 14 day
[25] = Toxicity in Sprague-Dawley rat assessed as blood pressure at 400 to 700 mg/kg, po for 14 days; type: organism-based; conditions: in vivo, 336 h, dose 400-700 mg/kg, time 14 day
[26] = Toxicity in Sprague-Dawley rat assessed as blood glucose at 400 to 700 mg/kg, po for 14 days; type: organism-based; conditions: in vivo, 336 h, dose 400-700 mg/kg, time 14 day
[27] = Phototoxicity in albino guinea pig assessed as infiltration of inflammatory cells at 10 mg/kg topical treatment irradiated with 4.2 mw/cm2 UVA for 40 mins and measured after 24 hrs day of light irradiation by H and E staining based microscopic analysis; type: organism-based, Cavia porcellus; conditions: in vivo, topical_or_ocular, in the assay text read “72 hrs” for “24 hrs”; method in brief: as §3
[28] = Phototoxicity in albino guinea pig assessed as necrosis at 10 mg/kg topical treatment irradiated with 4.2 mw/cm2 UVA for 40 mins and measured after 24 hrs day of light irradiation by H and E staining based microscopic analysis; type: organism-based, Cavia porcellus; conditions: in vivo, topical_or_ocular, in the assay text read “72 hrs” for “24 hrs”; method in brief: as §3
[29] = target: Dual specificity calcium/calmodulin-dependent 3',5'-cyclic nucleotide phosphodiesterase 1A (Homo sapiens, UniProt P54750); test: Inhibition of PDE1A (unknown origin); method in brief: as §1
[30] = target: Dual specificity calcium/calmodulin-dependent 3',5'-cyclic nucleotide phosphodiesterase 1B (Homo sapiens, UniProt Q01064); test: Inhibition of PDE1B (unknown origin); method in brief: as §1
[31] = target: Dual specificity calcium/calmodulin-dependent 3',5'-cyclic nucleotide phosphodiesterase 1C (Homo sapiens, UniProt Q14123); test: Inhibition of PDE1C (unknown origin)
Method in brief: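 For PDE1A, PDE1B and PDE1C, the reaction buffer was also supplemented with 0.2 mM CaCl2 and […]. Otherwise the same SPA run as the other PDEs: [3H]-nucleotide hydrolysis at 30 °C for 30 min, in duplicate.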

[32] = target: cGMP-dependent 3',5'-cyclic phosphodiesterase (Homo sapiens, UniProt O00408); test: Inhibition of PDE2A (unknown origin); method in brief: as §1
[33] = target: cGMP-inhibited 3',5'-cyclic phosphodiesterase 3A (Homo sapiens, UniProt Q14432); test: Inhibition of PDE3A (unknown origin); method in brief: as §1
[34] = target: cGMP-inhibited 3',5'-cyclic phosphodiesterase 3B (Homo sapiens, UniProt Q13370); test: Inhibition of PDE3B (unknown origin); method in brief: as §1
[35] = target: T1, 3',5'-cyclic-AMP phosphodiesterase 4B; test: Inhibition of PDE4B (unknown origin); method in brief: as §1
[36] = target: cGMP-specific 3',5'-cyclic phosphodiesterase (Homo sapiens, UniProt O76074); test: Inhibition of PDE5A (unknown origin); method in brief: as §1
[37] = target: High affinity 3',5'-cyclic-AMP phosphodiesterase 7A (Homo sapiens, UniProt Q13946); test: Inhibition of PDE7A (unknown origin); method in brief: as §1
[38] = target: cAMP and cAMP-inhibited cGMP 3',5'-cyclic phosphodiesterase 10A (Homo sapiens, UniProt Q9Y233); test: Inhibition of PDE10A (unknown origin); method in brief: as §1
cAMP and cAMP-inhibited cGMP 3',5'-cyclic phosphodiesterase 10A, sequence (Q9Y233 whole entry): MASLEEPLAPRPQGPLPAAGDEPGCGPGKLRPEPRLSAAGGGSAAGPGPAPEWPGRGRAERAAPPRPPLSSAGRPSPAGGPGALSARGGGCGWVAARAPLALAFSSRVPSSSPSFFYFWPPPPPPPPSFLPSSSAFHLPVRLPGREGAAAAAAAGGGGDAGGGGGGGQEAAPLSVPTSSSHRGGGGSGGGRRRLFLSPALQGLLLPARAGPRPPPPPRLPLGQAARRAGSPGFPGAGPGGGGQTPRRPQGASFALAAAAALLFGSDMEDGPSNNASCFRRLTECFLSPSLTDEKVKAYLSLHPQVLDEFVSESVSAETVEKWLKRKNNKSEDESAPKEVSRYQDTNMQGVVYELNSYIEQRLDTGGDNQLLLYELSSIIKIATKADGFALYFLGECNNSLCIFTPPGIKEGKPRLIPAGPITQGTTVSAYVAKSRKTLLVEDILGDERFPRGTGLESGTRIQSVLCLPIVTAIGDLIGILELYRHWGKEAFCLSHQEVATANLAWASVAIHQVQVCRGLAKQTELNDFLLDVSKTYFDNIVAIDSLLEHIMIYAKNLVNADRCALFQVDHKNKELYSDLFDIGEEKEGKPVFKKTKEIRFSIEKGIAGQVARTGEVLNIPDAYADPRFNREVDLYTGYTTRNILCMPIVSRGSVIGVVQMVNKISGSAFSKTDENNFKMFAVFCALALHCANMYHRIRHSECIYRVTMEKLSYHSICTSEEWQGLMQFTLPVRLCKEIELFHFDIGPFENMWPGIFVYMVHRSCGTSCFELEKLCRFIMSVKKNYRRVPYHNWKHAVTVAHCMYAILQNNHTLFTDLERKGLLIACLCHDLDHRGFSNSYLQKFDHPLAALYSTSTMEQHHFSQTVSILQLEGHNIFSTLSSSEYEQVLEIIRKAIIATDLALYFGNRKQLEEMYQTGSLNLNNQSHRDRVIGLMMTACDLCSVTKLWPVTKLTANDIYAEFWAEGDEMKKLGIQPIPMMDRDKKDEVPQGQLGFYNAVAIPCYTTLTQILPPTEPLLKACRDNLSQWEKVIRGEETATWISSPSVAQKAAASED

T1 sequence (Q07343 whole entry): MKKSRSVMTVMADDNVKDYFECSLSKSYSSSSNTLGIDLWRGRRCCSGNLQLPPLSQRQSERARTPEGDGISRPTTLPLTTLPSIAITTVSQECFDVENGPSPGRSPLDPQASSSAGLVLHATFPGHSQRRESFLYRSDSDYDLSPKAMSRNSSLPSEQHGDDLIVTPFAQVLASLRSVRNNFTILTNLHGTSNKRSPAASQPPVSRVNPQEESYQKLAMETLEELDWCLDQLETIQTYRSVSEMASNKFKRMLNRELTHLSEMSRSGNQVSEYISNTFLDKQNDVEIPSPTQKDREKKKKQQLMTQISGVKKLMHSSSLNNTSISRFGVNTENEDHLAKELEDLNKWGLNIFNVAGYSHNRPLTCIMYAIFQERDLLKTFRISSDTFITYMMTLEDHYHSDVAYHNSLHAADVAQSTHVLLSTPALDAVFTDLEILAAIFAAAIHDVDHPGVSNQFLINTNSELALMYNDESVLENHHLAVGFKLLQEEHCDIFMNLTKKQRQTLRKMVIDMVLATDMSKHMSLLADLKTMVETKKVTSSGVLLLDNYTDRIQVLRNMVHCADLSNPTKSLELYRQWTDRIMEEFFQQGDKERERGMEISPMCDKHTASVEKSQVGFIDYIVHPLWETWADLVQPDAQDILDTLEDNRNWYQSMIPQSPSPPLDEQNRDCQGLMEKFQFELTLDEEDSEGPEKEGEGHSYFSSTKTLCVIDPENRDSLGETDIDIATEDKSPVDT
High affinity 3',5'-cyclic-AMP phosphodiesterase 7A, sequence (Q13946 whole entry): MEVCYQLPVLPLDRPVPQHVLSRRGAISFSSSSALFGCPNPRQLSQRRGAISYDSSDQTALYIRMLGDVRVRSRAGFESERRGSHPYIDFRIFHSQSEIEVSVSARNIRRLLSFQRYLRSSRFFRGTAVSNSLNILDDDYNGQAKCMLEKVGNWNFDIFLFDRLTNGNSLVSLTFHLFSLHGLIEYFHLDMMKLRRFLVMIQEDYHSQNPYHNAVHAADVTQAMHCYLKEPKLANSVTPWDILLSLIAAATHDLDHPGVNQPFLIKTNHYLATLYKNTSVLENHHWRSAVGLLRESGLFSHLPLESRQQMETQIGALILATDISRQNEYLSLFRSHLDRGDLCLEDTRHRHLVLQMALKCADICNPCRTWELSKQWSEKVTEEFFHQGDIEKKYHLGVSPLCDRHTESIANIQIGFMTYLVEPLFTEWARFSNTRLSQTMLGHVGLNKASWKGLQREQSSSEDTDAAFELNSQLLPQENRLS
Dual specificity calcium/calmodulin-dependent 3',5'-cyclic nucleotide phosphodiesterase 1A, sequence (P54750 whole entry): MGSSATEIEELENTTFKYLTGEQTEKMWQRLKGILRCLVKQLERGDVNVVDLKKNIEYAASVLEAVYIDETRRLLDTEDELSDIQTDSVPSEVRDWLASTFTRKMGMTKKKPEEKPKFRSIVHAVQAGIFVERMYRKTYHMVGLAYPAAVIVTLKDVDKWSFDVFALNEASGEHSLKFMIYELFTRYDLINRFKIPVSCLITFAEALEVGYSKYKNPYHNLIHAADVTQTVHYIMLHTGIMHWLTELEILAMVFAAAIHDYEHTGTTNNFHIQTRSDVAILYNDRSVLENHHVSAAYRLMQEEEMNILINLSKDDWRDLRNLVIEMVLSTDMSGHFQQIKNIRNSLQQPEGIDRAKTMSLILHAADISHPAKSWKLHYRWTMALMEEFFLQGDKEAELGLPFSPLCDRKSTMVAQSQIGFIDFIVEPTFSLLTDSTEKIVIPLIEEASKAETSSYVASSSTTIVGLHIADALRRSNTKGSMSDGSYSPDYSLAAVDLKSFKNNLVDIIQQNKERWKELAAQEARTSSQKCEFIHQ
cGMP-inhibited 3',5'-cyclic phosphodiesterase 3A, sequence (Q14432 whole entry): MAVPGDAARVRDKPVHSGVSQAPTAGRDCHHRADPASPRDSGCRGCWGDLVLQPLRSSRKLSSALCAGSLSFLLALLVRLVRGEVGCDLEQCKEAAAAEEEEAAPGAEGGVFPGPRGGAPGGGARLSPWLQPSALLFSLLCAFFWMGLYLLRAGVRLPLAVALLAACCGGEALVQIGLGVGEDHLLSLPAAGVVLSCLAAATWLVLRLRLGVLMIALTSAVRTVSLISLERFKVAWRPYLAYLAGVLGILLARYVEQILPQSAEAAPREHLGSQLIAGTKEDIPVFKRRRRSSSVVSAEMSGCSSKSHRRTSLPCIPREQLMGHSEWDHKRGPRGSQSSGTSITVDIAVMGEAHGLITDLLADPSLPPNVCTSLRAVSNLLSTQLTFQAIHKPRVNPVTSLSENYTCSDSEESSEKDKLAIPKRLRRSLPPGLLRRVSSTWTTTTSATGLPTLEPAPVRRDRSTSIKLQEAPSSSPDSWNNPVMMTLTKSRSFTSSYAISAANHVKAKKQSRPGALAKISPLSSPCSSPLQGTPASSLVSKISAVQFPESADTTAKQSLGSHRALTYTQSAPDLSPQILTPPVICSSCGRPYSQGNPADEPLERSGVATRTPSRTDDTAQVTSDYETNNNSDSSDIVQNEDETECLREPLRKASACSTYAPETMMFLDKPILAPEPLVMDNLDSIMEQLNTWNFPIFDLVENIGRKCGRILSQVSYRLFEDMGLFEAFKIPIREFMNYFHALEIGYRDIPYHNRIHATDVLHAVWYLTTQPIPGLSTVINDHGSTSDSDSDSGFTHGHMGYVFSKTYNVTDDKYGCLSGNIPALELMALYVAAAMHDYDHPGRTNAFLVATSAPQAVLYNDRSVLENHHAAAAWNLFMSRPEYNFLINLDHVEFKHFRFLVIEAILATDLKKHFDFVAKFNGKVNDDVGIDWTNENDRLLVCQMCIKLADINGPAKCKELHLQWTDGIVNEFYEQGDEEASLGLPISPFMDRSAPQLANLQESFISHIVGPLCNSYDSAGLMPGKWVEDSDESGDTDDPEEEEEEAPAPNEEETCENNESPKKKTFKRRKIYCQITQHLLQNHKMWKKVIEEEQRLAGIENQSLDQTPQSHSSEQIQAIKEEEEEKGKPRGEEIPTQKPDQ
Dual specificity calcium/calmodulin-dependent 3',5'-cyclic nucleotide phosphodiesterase 1B, sequence (Q01064 whole entry): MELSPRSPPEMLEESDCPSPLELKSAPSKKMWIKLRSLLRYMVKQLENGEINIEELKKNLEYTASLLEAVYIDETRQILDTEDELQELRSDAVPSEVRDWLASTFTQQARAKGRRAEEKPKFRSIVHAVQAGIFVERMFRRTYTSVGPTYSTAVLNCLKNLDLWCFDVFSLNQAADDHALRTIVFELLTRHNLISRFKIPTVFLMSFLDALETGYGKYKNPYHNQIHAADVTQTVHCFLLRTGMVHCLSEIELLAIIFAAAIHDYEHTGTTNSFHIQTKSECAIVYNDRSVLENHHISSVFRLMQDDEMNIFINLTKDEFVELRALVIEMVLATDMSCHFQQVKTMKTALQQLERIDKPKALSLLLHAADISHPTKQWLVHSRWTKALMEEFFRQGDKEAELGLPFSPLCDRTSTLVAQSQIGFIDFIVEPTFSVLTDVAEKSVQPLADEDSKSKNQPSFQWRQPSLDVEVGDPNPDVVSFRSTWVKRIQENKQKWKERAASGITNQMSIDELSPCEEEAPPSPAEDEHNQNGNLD

With `O=c1ccoc2cc(Oc3ccc4c(c3)COB4O)ccc12` the pIC50 [1] was 7.72.
For `COC(=O)c1ccc2nc(Oc3ccc4c(c3)COB4O)ccc2c1`, the pIC50 [1] was 7.97 and the “inhibition (INH)” value (Mus musculus [2]) was 54.72%.
With `OB1OCc2cc(Oc3ccc4c(C(F)(F)F)cccc4n3)ccc21` the pIC50 [1] was 8.19 and the “inhibition (INH)” value (Mus musculus [2]) was 58.05%.
With `OB1OCc2cc(Oc3ccc4cc(C(F)(F)F)ccc4n3)ccc21` the pIC50 [1] was 9.38, the “inhibition (INH)” value (Mus musculus [2]) was 65.85% and the Ratio IC50 (Homo sapiens [3]) was 154. It also gave a Ratio IC50 (Homo sapiens [4]) of 138, a Ratio IC50 (Homo sapiens [5]) of 2060 and a Ratio IC50 (Homo sapiens [6]) of 286. It also gave a Ratio IC50 (Homo sapiens [7]) of 19400, a Ratio IC50 (Homo sapiens [8]) of 17100 and a Ratio IC50 (Homo sapiens [9]) of 1950. For the same compound, the Ratio IC50 (Homo sapiens [10]) was 83, the Ratio IC50 (Homo sapiens [11]) was 10800 and the Activity (Mus musculus [12]) was 0.29 mm. For the same compound, the Activity (Mus musculus [13]) was 0.32 mm, the Activity (Mus musculus [14]) was 73.33% and the Activity [15] was “Non-Toxic”. For the same compound, the Activity [16] was “Non-Toxic”, the Activity [17] was “Non-Toxic” and the Activity [18] was “Non-Toxic”. The Activity [19] was “Non-Toxic”, the Activity [20] was “Non-Toxic” and the Activity [21] was “Non-Toxic”. For the same compound, the Activity [22] was “Non-Toxic”, the Activity [23] was “Non-Toxic” and the Activity [24] was “Non-Toxic”. For the same compound, the Activity [25] was “Non-Toxic”, the Activity [26] was “Non-Toxic” and the Activity [27] was “Non-Toxic”. For the same compound, the Activity [28] was “Non-Toxic”, the pIC50 [29] was 7.19 and the pIC50 [30] was 7.24. It also gave a pIC50 [31] of 6.06, a pIC50 [32] of 6.92 and a pIC50 [33] of 5.09. It also gave a pIC50 [34] of 5.14, a pIC50 [35] of 9.38 and a pIC50 [36] of 6.09. For the same compound, the pIC50 [37] was 7.46 and the pIC50 [38] was 5.34.
`COC(=O)c1cnn2ccc(Oc3ccc4c(c3)COB4O)nc12` showed a pIC50 [1] of 7.34.
For `N#Cc1ccc2cc(Oc3ccc4c(c3)COB4O)ccc2c1`, the pIC50 [1] was 7.59.
In the case of `COC(=O)c1cccc2nc(Oc3ccc4c(c3)COB4O)ccc12`, the pIC50 [1] was 8.19 and the “inhibition (INH)” value (Mus musculus [2]) was 55.62%.
In the case of `COC(=O)c1cc(Oc2ccc3c(c2)COB3O)nc2ccccc12`, the pIC50 [1] was 8.08 and the “inhibition (INH)” value (Mus musculus [2]) was 30.6%.
